Test results from ChEMBL document CHEMBL1152796, “Azole antimicrobial pharmacophore-based tetrazoles: synthesis and biological evaluation as potential antimicrobial and anticonvulsant agents” (Bioorg Med Chem, 2009).
Converted amounts (≈) assume the structure as drawn. The source made the active and inactive calls. The rule behind the calls is not given here.

Key:
Pseudomonas aeruginosa [1] = test: Antibacterial activity against Pseudomonas aeruginosa ATCC 27853 at 1 mg/mL after 24 hrs by agar diffusion method; type: functional; conditions: ATCC 27853, 24 h, read-out: Diameter of inhibition zone
How it was run: (§1)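 Agar disc diffusion: 5 mm sterile paper discs soaked in 1 mg/mL test solution in DMSO were placed on agar seeded with the organism, in triplicate, with a DMSO-only control. Bacterial plates were incubated at 37 °C for 24 h and fungal plates for 7 days. Read-out was the average inhibition-zone diameter in mm. Fungi were clinical isolates.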

Trichophyton rubrum = test: Antifungal activity against Trichophyton rubrum isolate after 72 hrs by twofold serial dilution method; type: functional, organism-based
Aspergillus niger = test: Antifungal activity against Aspergillus niger isolate after 72 hrs by twofold serial dilution method; type: functional, organism-based
Escherichia coli [2] = test: Antibacterial activity against Escherichia coli ATCC 25922 after 24 to 48 hrs by twofold serial dilution method; type: functional
How it was run: (§2)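 Broth microdilution in Müller–Hinton broth. DMSO stocks at 800 were diluted twofold from 400 down to 6.25. Wells received 10^6 CFU/mL bacterial suspension and were incubated at 36 °C for 24–48 h, with controls. MIC was read per well. Duplicate assays; run only for compounds giving inhibition zones ≥14 mm.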

Bacillus subtilis [3] = test: Antibacterial activity against Bacillus subtilis NRRL B-14819 after 24 to 48 hrs by twofold serial dilution method; type: functional; how it was run: as §2
Micrococcus luteus [4] = test: Antibacterial activity against Micrococcus luteus ATCC 21881 after 24 to 48 hrs by twofold serial dilution method; type: functional; how it was run: as §2
Pichia kudriavzevii = test: Antifungal activity against Candida krusei isolate after 72 hrs by twofold serial dilution method; type: functional, organism-based
Staphylococcus aureus [5] = test: Antibacterial activity against Staphylococcus aureus ATCC 6538 at 1 mg/mL after 24 hrs by agar diffusion method; type: functional; conditions: ATCC 6538, 24 h, read-out: Diameter of inhibition zone; how it was run: as §1
Klebsiella pneumoniae [6] = test: Antibacterial activity against Klebsiella pneumoniae isolate at 1 mg/mL after 24 hrs by agar diffusion method; type: functional; conditions: read-out: Diameter of inhibition zone; how it was run: as §1
Candida tropicalis = test: Antifungal activity against Candida tropicalis isolate after 72 hrs by twofold serial dilution method; type: functional, organism-based
Pseudomonas aeruginosa [7] = test: Antibacterial activity against Pseudomonas aeruginosa ATCC 27853 after 24 to 48 hrs by twofold serial dilution method; type: functional; how it was run: as §2
Klebsiella pneumoniae [8] = test: Antibacterial activity against Klebsiella pneumoniae isolate after 24 to 48 hrs by twofold serial dilution method; type: functional; how it was run: as §2
Escherichia coli [9] = test: Antibacterial activity against Escherichia coli ATCC 25922 at 1 mg/mL after 24 hrs by agar diffusion method; type: functional; conditions: ATCC 25922, 24 h, read-out: Diameter of inhibition zone; how it was run: as §1
Bacillus subtilis [10] = test: Antibacterial activity against Bacillus subtilis NRRL B-14819 at 1 mg/mL after 24 hrs by agar diffusion method; type: functional; conditions: read-out: Diameter of inhibition zone; how it was run: as §1
Micrococcus luteus [11] = test: Antibacterial activity against Micrococcus luteus ATCC 21881 at 1 mg/mL after 24 hrs by agar diffusion method; type: functional; conditions: ATCC 21881, 24 h, read-out: Diameter of inhibition zone; how it was run: as §1
Aspergillus fumigatus = test: Antifungal activity against Aspergillus fumigatus isolate at 1 mg/mL after 7 days by agar diffusion method; type: functional; conditions: 168 h, read-out: Diameter of inhibition zone; how it was run: as §1
Staphylococcus aureus [12] = test: Antibacterial activity against Staphylococcus aureus ATCC 6538 after 24 to 48 hrs by twofold serial dilution method; type: functional; how it was run: as §2
Candida albicans = test: Antifungal activity against Candida albicans isolate at 1 mg/mL after 7 days by twofold serial dilution method; type: functional; conditions: 168 h, read-out: Diameter of inhibition zone
Mus musculus [13] = test: Anticonvulsant activity in Wister albino mouse assessed as protection against maximal electroshock-induced seizures at 100 mg/kg, ip administered 30 mins before metrazole challenge measured after 30 mins; type: functional; conditions: route intraperitoneal
Mus musculus [14] = test: Anticonvulsant activity in Wister albino mouse assessed as protection against subcutaneous metrazole-induced seizures at 100 mg/kg, ip administered 30 mins before metrazole challenge measured after 30 mins; type: functional; conditions: route intraperitoneal
How it was run: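 Wistar albino mice, either sex, 25–30 g, 3 months old, in groups of six. Compounds in DMSO were given ip at 30, 100 or 300 mg/kg; vehicle-only controls. After 30 min, metrazole 100 mg/kg in DMSO was injected sc at the posterior midline. Protection meant absence of any clonic spasm lasting ≥5 s; scored as protected/tested.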

Row | SMILES | zone of inhibition at 1000 µg/mL (Pseudomonas aeruginosa [1]) | Activity (Trichophyton rubrum) | Activity (Aspergillus niger) | MIC (Escherichia coli [2]) | MIC (Bacillus subtilis [3]) | MIC (Micrococcus luteus [4]) | Activity (Pichia kudriavzevii) | zone of inhibition at 1000 µg/mL (Staphylococcus aureus [5]) | zone of inhibition at 1000 µg/mL (Klebsiella pneumoniae [6]) | Activity (Candida tropicalis) | MIC (Pseudomonas aeruginosa [7]) | MIC (Klebsiella pneumoniae [8]) | zone of inhibition at 1000 µg/mL (Escherichia coli [9]) | zone of inhibition at 1000 µg/mL (Bacillus subtilis [10]) | zone of inhibition at 1000 µg/mL (Micrococcus luteus [11]) | zone of inhibition at 1000 µg/mL (Aspergillus fumigatus) | MIC (Staphylococcus aureus [12]) | zone of inhibition at 1000 µg/mL (Candida albicans) | Activity (Mus musculus [13]) | Activity (Mus musculus [14])
1 | O=C(COC(Cn1nnc(-c2ccccc2)n1)c1ccc(Cl)cc1)N/N=C/c1ccc(Cl)cc1 (configuration not stated) | ≥ 14 mm | inactive | inactive | 100 µg/mL (≈ 202 µM) | 50 µg/mL (≈ 101 µM) | 100 µg/mL (≈ 202 µM) | inactive | ≥ 14 mm | ≥ 14 mm | inactive | ≥ 200 µg/mL | ≥ 200 µg/mL | ≥ 14 mm | ≥ 14 mm | ≥ 14 mm | ≥ 14 mm | 50 µg/mL (≈ 101 µM) | ≥ 14 mm | – | –
2 | Clc1ccc(/C=C/n2nnc(-c3ccccc3)n2)cc1 | ≥ 14 mm | inactive | inactive | 100 µg/mL (≈ 354 µM) | ≥ 200 µg/mL | ≥ 200 µg/mL | inactive | ≥ 14 mm | ≥ 14 mm | inactive | ≥ 200 µg/mL | ≥ 200 µg/mL | ≥ 14 mm | ≥ 14 mm | ≥ 14 mm | ≥ 14 mm | 100 µg/mL (≈ 354 µM) | ≥ 14 mm | – | –
3 | O=C(COC(Cn1nnnc1Cc1ccccc1)c1ccc(Cl)cc1)N/N=C/c1ccc(Cl)cc1 (configuration not stated) | ≥ 14 mm | inactive | inactive | 100 µg/mL (≈ 196 µM) | 100 µg/mL (≈ 196 µM) | 100 µg/mL (≈ 196 µM) | inactive | ≥ 14 mm | ≥ 14 mm | inactive | ≥ 200 µg/mL | ≥ 200 µg/mL | ≥ 14 mm | ≥ 14 mm | ≥ 14 mm | ≥ 14 mm | 100 µg/mL (≈ 196 µM) | ≥ 14 mm | 50% | 50%
4 | O=C(COC(Cn1nnnc1Cc1ccccc1)c1ccc(Cl)cc1)NNC(=S)Nc1ccccc1 (configuration not stated) | ≥ 14 mm | inactive | inactive | 100 µg/mL (≈ 192 µM) | ≥ 200 µg/mL | 100 µg/mL (≈ 192 µM) | inactive | ≥ 14 mm | ≥ 14 mm | inactive | ≥ 200 µg/mL | ≥ 200 µg/mL | ≥ 14 mm | ≥ 14 mm | ≥ 14 mm | ≥ 14 mm | 100 µg/mL (≈ 192 µM) | ≥ 14 mm | – | –
5 | Clc1ccc(C(Cn2nnc(-c3ccccc3)n2)OCc2nnc(Nc3ccccc3)o2)cc1 (configuration not stated) | ≥ 14 mm | inactive | inactive | 25 µg/mL (≈ 52.8 µM) | 50 µg/mL (≈ 106 µM) | 100 µg/mL (≈ 211 µM) | inactive | ≥ 14 mm | ≥ 14 mm | inactive | 100 µg/mL (≈ 211 µM) | 100 µg/mL (≈ 211 µM) | ≥ 14 mm | ≥ 14 mm | ≥ 14 mm | ≥ 14 mm | 12.5 µg/mL (≈ 26.4 µM) | ≥ 14 mm | – | –
6 | Cc1cc(C)n(C(=O)COC(Cn2nnc(-c3ccccc3)n2)c2ccc(Cl)cc2)n1 (configuration not stated) | ≥ 14 mm | inactive | inactive | 50 µg/mL (≈ 114 µM) | 25 µg/mL (≈ 57.2 µM) | 50 µg/mL (≈ 114 µM) | inactive | ≥ 14 mm | ≥ 14 mm | inactive | 100 µg/mL (≈ 229 µM) | 100 µg/mL (≈ 229 µM) | ≥ 14 mm | ≥ 14 mm | ≥ 14 mm | ≥ 14 mm | 12.5 µg/mL (≈ 28.6 µM) | ≥ 14 mm | 0% | 0%
7 | NNC(=O)COC(Cn1nnc(-c2ccccc2)n1)c1ccc(Cl)cc1 (configuration not stated) | – | inactive | inactive | ≥ 200 µg/mL | ≥ 200 µg/mL | ≥ 200 µg/mL | inactive | – | – | inactive | ≥ 200 µg/mL | ≥ 200 µg/mL | – | – | – | – | 100 µg/mL (≈ 268 µM) | – | – | –
8 | Sc1nnc(COC(Cn2nnc(-c3ccccc3)n2)c2ccc(Cl)cc2)n1-c1ccc(Cl)cc1 (configuration not stated) | ≥ 14 mm | inactive | inactive | 100 µg/mL (≈ 191 µM) | 50 µg/mL (≈ 95.3 µM) | 100 µg/mL (≈ 191 µM) | inactive | ≥ 14 mm | ≥ 14 mm | inactive | ≥ 200 µg/mL | 100 µg/mL (≈ 191 µM) | ≥ 14 mm | ≥ 14 mm | ≥ 14 mm | ≥ 14 mm | 25 µg/mL (≈ 47.7 µM) | ≥ 14 mm | – | –
9 | O=C(O)COC(Cn1nnc(-c2ccccc2)n1)c1ccc(Cl)cc1 (configuration not stated) | ≥ 14 mm | inactive | inactive | ≥ 200 µg/mL | 100 µg/mL (≈ 279 µM) | ≥ 200 µg/mL | inactive | ≥ 14 mm | ≥ 14 mm | inactive | ≥ 200 µg/mL | ≥ 200 µg/mL | ≥ 14 mm | ≥ 14 mm | ≥ 14 mm | ≥ 14 mm | 100 µg/mL (≈ 279 µM) | ≥ 14 mm | – | –
10 | CCOC(=O)COC(Cn1nnc(-c2ccccc2)n1)c1ccc(Cl)cc1 (configuration not stated) | ≥ 14 mm | inactive | inactive | ≥ 200 µg/mL | ≥ 200 µg/mL | ≥ 200 µg/mL | inactive | ≥ 14 mm | ≥ 14 mm | inactive | ≥ 200 µg/mL | ≥ 200 µg/mL | ≥ 14 mm | ≥ 14 mm | ≥ 14 mm | ≥ 14 mm | 100 µg/mL (≈ 259 µM) | ≥ 14 mm | – | –
11 | O=C(COC(Cn1nnnc1Cc1ccccc1)c1ccc(Cl)cc1)NNC(=S)Nc1ccc(Cl)cc1 (configuration not stated) | ≥ 14 mm | inactive | inactive | ≥ 200 µg/mL | ≥ 200 µg/mL | ≥ 200 µg/mL | inactive | ≥ 14 mm | ≥ 14 mm | inactive | ≥ 200 µg/mL | ≥ 200 µg/mL | ≥ 14 mm | ≥ 14 mm | ≥ 14 mm | ≥ 14 mm | 100 µg/mL (≈ 180 µM) | ≥ 14 mm | – | –
12 | CC1(C)S[C@@H]2[C@H](NC(=O)[C@H](N)c3ccccc3)C(=O)N2[C@H]1C(=O)O.O.O.O [AMPICILLIN TRIHYDRATE] | – | – | – | 6.25 µg/mL | 12.5 µg/mL | 12.5 µg/mL | – | – | – | – | 12.5 µg/mL | 12.5 µg/mL | – | – | – | – | 6.25 µg/mL | – | – | –
13 | OC(Cn1nnc(-c2ccccc2)n1)c1ccc(Cl)cc1 (configuration not stated) | – | – | – | – | – | – | – | – | – | – | – | – | – | – | – | – | – | – | 0% | 0%
